ChEMBL document CHEMBL1909580, “Branched-chain C-cyano pyranonucleosides: synthesis of 3'-C-cyano & 3'-C-cyano-3'-deoxy pyrimidine pyranonucleosides as novel cytotoxic agents” (Eur J Med Chem, 2011)
Active and inactive are the calls of the source. No cut-off for these calls is given here.

Key:
[1] = tested on: Vesicular stomatitis virus; assay: Antiviral activity against VSV infected in human HeLa cells assessed as inhibition of virus-induced cytopathicity at 100 uM; format: functional, organism-based
Outline: (§1)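 Confluent cell monolayers were infected with 100 CCID50 of virus (1 CCID50 infects 50% of cultures) in the presence of varying concentrations of test compound. Virus-induced cytopathicity was scored once it was complete in the untreated infected controls.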

Influenza B virus = assay: Antiviral activity against influenza B virus infected in MDCK cells assessed as inhibition of virus-induced cytopathicity at 100 uM; format: functional, organism-based; outline: as §1
CCRF-CEM = assay: Cytostatic activity against human CEM cells; format: functional, cell-based
Outline: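 Uninfected CEM cells were run in parallel with the HIV assay for 4 days at 37 °C. IC50 is the concentration inhibiting cell proliferation by 50%, given as the mean ± S.D. of 2–3 independent experiments.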

Feline coronavirus = assay: Antiviral activity against Feline coronavirus infected in feline CRFK cells assessed as inhibition of virus-induced cytopathicity at 100 uM; format: functional, organism-based
Outline: (§2)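 Confluent cell monolayers in microtiter plates were inoculated with 100 CCID50 of virus in the presence of varying test concentrations. 1 CCID50 is the virus dose infecting 50% of cultures. Cytopathicity was scored once it was complete in untreated virus-infected controls.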

Punta Toro virus = assay: Antiviral activity against Punta Toro virus infected in african green monkey Vero cells assessed as inhibition of virus-induced cytopathicity at 100 uM; format: functional, organism-based; outline: as §2
Coxsackievirus B4 [2] = assay: Antiviral activity against Coxsackievirus B4 infected in human HeLa cells assessed as inhibition of virus-induced cytopathicity at 100 uM; format: functional, organism-based; outline: as §2
Felid alphaherpesvirus 1 = assay: Antiviral activity against Feline herpesvirus infected in […] cells assessed as inhibition of virus-induced cytopathicity at 100 uM; format: functional, organism-based
Human respirovirus 3 = assay: Antiviral activity against Parainfluenza 3 virus infected in african green monkey Vero cells assessed as inhibition of virus-induced cytopathicity at 100 uM; format: functional, organism-based; outline: as §2
[3] = tested on: Human immunodeficiency virus 2; assay: Antiviral activity against HIV-2 ROD infected in CEM cells assessed as inhibition of virus-induced cytopathicity at 100 uM; format: functional, organism-based; conditions: ISOLATE ROD, CCRF-CEM
Outline: (§3)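 Virus stocks were titrated in CEM cells as CCID50. CEM cells at ~3 × 10^5 cells/ml were infected with ~100 CCID50 and immediately added to wells holding various test concentrations. After 4 days at 37 °C, giant cell formation was scored microscopically.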

Human alphaherpesvirus 2 = assay: Antiviral activity against HSV2 infected in human HEL cells assessed as inhibition of virus-induced cytopathicity at 100 uM; format: functional, organism-based; outline: as §2
[4] = tested on: Human immunodeficiency virus 1; assay: Antiviral activity against HIV1 3B infected in CEM cells assessed as inhibition of virus-induced cytopathicity at 100 uM; format: functional, organism-based; conditions: CCRF-CEM; outline: as §3
Vaccinia virus = assay: Antiviral activity against Vaccinia virus infected in human HEL cells assessed as inhibition of virus-induced cytopathicity at 100 uM; format: functional, organism-based; conditions: Orthopoxvirus vaccinia; outline: as §1
Influenza A virus [5] = assay: Antiviral activity against influenza A virus H1N1 infected in MDCK cells assessed as inhibition of virus-induced cytopathicity at 100 uM; format: functional, organism-based; outline: as §1
Human alphaherpesvirus 1 = assay: Antiviral activity against HSV1 infected in human HEL cells assessed as inhibition of virus-induced cytopathicity at 100 uM; format: functional, organism-based; outline: as §2
[6] = tested on: Mammalian orthoreovirus 1; assay: Antiviral activity against Reovirus1 infected in african green monkey Vero cells assessed as inhibition of virus-induced cytopathicity at 100 uM; format: functional, organism-based; outline: as §2
[7] = tested on: Vesicular stomatitis virus; assay: Antiviral activity against VSV infected in human HEL cells assessed as inhibition of virus-induced cytopathicity at 100 uM; format: functional, organism-based; outline: as §1
HeLa = assay: Cytostatic activity against human HeLa cells; format: functional, cell-based
Outline: (§4)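 Cell proliferation was measured with the test agents present. IC50 is the concentration giving 50% inhibition of proliferation, given as the mean ± S.D. of 2–3 independent experiments.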

[8] = tested on: Respiratory syncytial virus; assay: Antiviral activity against RSV infected in human HeLa cells assessed as inhibition of virus-induced cytopathicity at 100 uM; format: functional, organism-based; outline: as §2
L1210 = assay: Cytostatic activity against mouse L1210 cells; format: functional, cell-based; outline: as §4
Influenza A virus [9] = assay: Antiviral activity against influenza A virus H3N2 infected in MDCK cells assessed as inhibition of virus-induced cytopathicity at 100 uM; format: functional, organism-based; outline: as §1
Coxsackievirus B4 [10] = assay: Antiviral activity against Coxsackievirus B4 infected in african green monkey Vero cells assessed as inhibition of virus-induced cytopathicity at 100 uM; format: functional, organism-based; outline: as §2

| SMILES | inhibition [1] | inhibition (Influenza B virus) | IC50 (CCRF-CEM) [µM] | inhibition (Feline coronavirus) | inhibition (Punta Toro virus) | inhibition (Coxsackievirus B4 [2]) | inhibition (Felid alphaherpesvirus 1) | inhibition (Human respirovirus 3) | inhibition [3] | inhibition (Human alphaherpesvirus 2) | inhibition [4] | inhibition (Vaccinia virus) | inhibition (Influenza A virus [5]) | inhibition (Human alphaherpesvirus 1) | inhibition [6] | inhibition [7] | IC50 (HeLa) [µM] | inhibition [8] | IC50 (L1210) [µM] | inhibition (Influenza A virus [9]) | other results |
| --- | --- | --- | --- | --- | --- | --- | --- | --- | --- | --- | --- | --- | --- | --- | --- | --- | --- | --- | --- | --- | --- |
| Cc1cn([C@@H]2O[C@H](CO)[C@@H](O)[C@@](O)(C#N)[C@H]2O)c(=O)nc1O | inactive | inactive | > 500 | inactive | inactive | inactive | inactive | inactive | inactive | inactive | inactive | inactive | inactive | inactive | inactive | inactive | > 500 | inactive | 539 | inactive | inhibition (Coxsackievirus B4 [10]): inactive |
| N#C[C@H]1[C@@H](O)[C@H](n2cc(F)c(O)nc2=O)O[C@H](CO)[C@H]1O | inactive | inactive | > 500 | inactive | inactive | inactive | inactive | inactive | inactive | inactive | inactive | inactive | inactive | inactive | inactive | inactive | 819 | inactive | 550 | inactive | inhibition (Coxsackievirus B4 [10]): inactive |
| N#C[C@H]1[C@@H](O)[C@H](n2ccc(O)nc2=O)O[C@H](CO)[C@H]1O | inactive | inactive | > 500 | inactive | inactive | inactive | inactive | inactive | inactive | inactive | inactive | inactive | inactive | inactive | inactive | inactive | 811 | inactive | > 500 | inactive | inhibition (Coxsackievirus B4 [10]): inactive |
| N#C[C@]1(O)[C@H](O)[C@@H](CO)O[C@@H](n2ccc(O)nc2=O)[C@@H]1O | inactive | inactive | > 500 | inactive | inactive | inactive | inactive | inactive | inactive | inactive | inactive | inactive | inactive | inactive | inactive | inactive | > 500 | inactive | 417 | inactive | inhibition (Coxsackievirus B4 [10]): inactive |
| N#C[C@]1(O)[C@H](O)[C@@H](CO)O[C@@H](n2cc(F)c(O)nc2=O)[C@@H]1O | inactive | inactive | 32 | inactive | inactive | inactive | inactive | inactive | inactive | inactive | inactive | inactive | inactive | inactive | inactive | inactive | 4.5 | inactive | 1.9 | inactive | inhibition (Coxsackievirus B4 [10]): inactive |
| N#C[C@]1(O)[C@H](O)[C@@H](CO)O[C@@H](n2ccc(N)nc2=O)[C@@H]1O | inactive | inactive | > 500 | inactive | inactive | inactive | inactive | inactive | inactive | inactive | inactive | inactive | inactive | inactive | inactive | inactive | 377 | inactive | 147 | inactive | inhibition (Coxsackievirus B4 [10]): inactive |
| Cc1cn([C@@H]2O[C@H](CO)[C@@H](O)[C@@H](C#N)[C@H]2O)c(=O)nc1O | inactive | inactive | > 750 | inactive | inactive | inactive | inactive | inactive | inactive | inactive | inactive | inactive | inactive | inactive | inactive | inactive | > 750 | inactive | > 750 | inactive | inhibition (Coxsackievirus B4 [10]): inactive |
| O=c1[nH]cc(F)c(=O)[nH]1 [FLUOROURACIL] | – | – | 18 | – | – | – | – | – | – | – | – | – | – | – | – | – | 0.54 | – | 0.49 | – | – |
| N#C[C@H]1[C@@H](O)[C@H](n2ccc(N)nc2=O)O[C@H](CO)[C@H]1O | inactive | inactive | > 750 | inactive | inactive | inactive | inactive | inactive | inactive | inactive | inactive | inactive | inactive | inactive | inactive | inactive | > 750 | inactive | > 750 | inactive | inhibition (Coxsackievirus B4 [10]): inactive |
